# Data taken from ChEMBL document CHEMBL4428110, “Synthesis and bioactivity of novel isoxazole chalcone derivatives on tyrosinase and melanin synthesis in murine B16 cells for the treatment of vitiligo” (Bioorg Med Chem, 2016).
# Activity calls are given as the source filed them. The calls are words filed in the database; no cut-off is given here.
# Legend:
# Tyrosinase = target: T1, Tyrosinase (Agaricus bisporus, UniProt O42713); experiment: Activation of mushroom tyrosinase using L-tyrosine as substrate preincubated for 5 mins followed by substrate addition measured after 30 mins by ELISA
# T1 sequence (O42713 whole entry): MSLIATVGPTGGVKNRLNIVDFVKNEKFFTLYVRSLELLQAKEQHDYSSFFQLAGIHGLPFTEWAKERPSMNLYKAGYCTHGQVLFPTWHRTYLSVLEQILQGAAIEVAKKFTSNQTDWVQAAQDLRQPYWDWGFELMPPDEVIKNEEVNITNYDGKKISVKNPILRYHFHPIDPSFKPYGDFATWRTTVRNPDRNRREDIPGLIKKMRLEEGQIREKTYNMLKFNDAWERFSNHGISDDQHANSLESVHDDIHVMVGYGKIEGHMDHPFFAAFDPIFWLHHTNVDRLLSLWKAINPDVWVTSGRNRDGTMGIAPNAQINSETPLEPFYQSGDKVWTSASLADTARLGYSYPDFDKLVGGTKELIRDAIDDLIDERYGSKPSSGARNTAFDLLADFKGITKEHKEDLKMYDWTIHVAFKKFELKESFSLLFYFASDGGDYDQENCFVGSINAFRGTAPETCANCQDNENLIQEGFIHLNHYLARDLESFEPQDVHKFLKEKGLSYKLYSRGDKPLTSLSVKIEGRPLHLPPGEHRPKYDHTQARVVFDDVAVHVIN
# Summary of the method: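 Mushroom tyrosinase activation: test compounds (0.5–300 μM) in DMSO preincubated with enzyme 5 min at 25–30 °C, then L-tyrosine (2 mM, 0.1 mL) added and incubated a further 30 min; absorbance read at 490 nm. Rate of activation = [(C−D)−(A−B)]/(A−B)×100, A being the enzyme-only system. EC50 reported as mean ± SD of three independent experiments.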
# B16-F10 = experiment: Cytotoxicity against mouse B16F10 cells assessed as reduction in cell viability at 50 uM after 24 hrs by CCK-8 assay; format: cell-based; details: b16-f10, 24 h
# Summary of the method: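 Viability: B16F10 cells (DMEM, 10% FBS, 37 °C, 5% CO2) plated at 5×10³ cells/well in 96-well plates, left 12 h, then given fresh medium with 50 μM compound for 24 h. After a cold PBS wash, CCK-8 added for 2 h at 37 °C and absorbance read at 450 nm. Proliferation expressed relative to untreated control; mean ± SD of three experiments.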
# [1] = target: T2, Tyrosinase (Mus musculus) (UniProt P11344); experiment: Activation of tyrosinase in mouse B16F10 cells assessed as melanin production at 50 uM after 48 hrs by spectrophotometric analysis relative to control; format: cell-based
# T2 sequence (whole entry): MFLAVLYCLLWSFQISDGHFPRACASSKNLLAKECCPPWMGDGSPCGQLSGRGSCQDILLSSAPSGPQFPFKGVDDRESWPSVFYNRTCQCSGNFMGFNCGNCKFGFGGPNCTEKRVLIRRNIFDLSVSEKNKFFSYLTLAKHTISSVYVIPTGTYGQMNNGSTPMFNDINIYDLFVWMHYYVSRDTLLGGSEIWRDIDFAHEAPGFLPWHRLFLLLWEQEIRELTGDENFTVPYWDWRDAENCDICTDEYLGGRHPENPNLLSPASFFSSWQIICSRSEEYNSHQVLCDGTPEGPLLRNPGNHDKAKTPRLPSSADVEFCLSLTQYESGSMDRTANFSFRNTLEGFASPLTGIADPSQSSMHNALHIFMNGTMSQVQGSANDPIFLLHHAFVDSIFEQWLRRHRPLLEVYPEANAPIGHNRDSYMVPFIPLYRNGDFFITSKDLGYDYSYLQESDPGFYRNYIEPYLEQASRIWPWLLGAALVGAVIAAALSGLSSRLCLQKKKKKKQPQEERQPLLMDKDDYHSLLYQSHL
# Summary of the method: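 B16F10 cells grown in DMEM with 10% heat-inactivated FBS and penicillin/streptomycin at 37 °C, 5% CO2. Seeded at 5×10⁵ cells/well in 6-well plates for 24 h, then exposed to 50 μM compound for 48 h. After a cold PBS wash, cells were lysed in RIPA buffer 40 min on ice and dissolved in 1 M NaOH 2 h at 60 °C. Melanin was read at 405 nm and normalized; three separate experiments.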
# [2] = target: T2, Tyrosinase (Mus musculus); experiment: Potency index, ratio of compound activity to 8-MOP activity for tyrosinase activation in mouse B16F10 cells assessed as melanin production; format: cell-based
EC50 (Tyrosinase),Activity [1],Ratio [2],Structure (SMILES),Activity (B16-F10)
78.1 µM,,,O=C(/C=C/c1ccccc1)c1ccc(OCc2cc(-c3ccccc3)no2)cc1,Non-Toxic
3 µM,Active,,O=C(/C=C/c1ccccc1)c1ccc(OCc2cc(-c3ccc(Cl)c(F)c3)no2)cc1,Non-Toxic
21.3 µM,330%,4,O=C(/C=C/c1ccccc1)c1ccc(OCc2cc(-c3cccc(F)c3)no2)cc1,Non-Toxic
6.4 µM,,,O=C(/C=C/c1ccccc1)c1ccc(OCc2cc(-c3ccc(F)cc3)no2)cc1,Non-Toxic
65.3 µM,,,COc1ccccc1-c1cc(COc2ccc(C(=O)/C=C/c3ccccc3)cc2)on1,Non-Toxic
25.5 µM,Active,,O=C(/C=C/c1ccccc1)c1ccc(OCc2cc(-c3cccc(OC(F)(F)F)c3)no2)cc1,Non-Toxic
23.8 µM,,,O=C(/C=C/c1ccccc1)c1ccc(OCc2cc(-c3cccc(Cl)c3)no2)cc1,Non-Toxic
> 100 µM,,,O=C(/C=C/c1ccccc1)c1ccc(OCc2cc(-c3ccc([N+](=O)[O-])cc3)no2)cc1,Non-Toxic
47.2 µM,,,COc1ccc(-c2cc(COc3ccc(C(=O)/C=C/c4ccccc4)cc3)on2)cc1,Non-Toxic
1.3 µM,463%,3,O=C(/C=C/c1ccccc1)c1ccc(OCc2cc(-c3ccc(F)c(F)c3)no2)cc1,Non-Toxic
8.1 µM,,,O=C(/C=C/c1ccccc1)c1ccc(OCc2cc(-c3ccc(Cl)cc3)no2)cc1,Non-Toxic
2.5 µM,Active,,O=C(/C=C/c1ccccc1)c1ccc(OCc2cc(-c3ccc(Cl)c(Cl)c3)no2)cc1,Non-Toxic

# Second part, the compound before the results:
Structure (SMILES),EC50 (Tyrosinase),Activity [1],Ratio [2],Activity (B16-F10)
O=C(/C=C/c1ccccc1)c1ccc(CCc2cn(Cc3cccc(Cl)c3)nn2)cc1,11.9 µM,,,
Nc1nc2ccc(C(=O)/C=C/c3ccc(Cl)cc3)cc2s1,30.6 µM,,,
O=C(/C=C/c1ccc(Cl)cc1)c1ccc2nc(NC(=O)c3ccccc3)sc2c1,9.6 µM,,,
Cc1ccc(/C=C/C(=O)c2ccc3nc(NC(=O)c4ccccc4)sc3c2)cc1,17.1 µM,,,
O=C(/C=C/c1ccccc1)c1ccc(CCc2cn(Cc3cccc(F)c3)nn2)cc1,5.6 µM,,,
O=C(/C=C/c1ccccc1)c1ccc(CCc2cn(Cc3ccc(Cl)c(Cl)c3)nn2)cc1,1.71 µM,,,
O=C(/C=C/c1ccccc1)c1ccc(OCc2cc(-c3cccs3)no2)cc1,56.2 µM,,,Non-Toxic
O=C(/C=C/c1ccccc1)c1ccc(CCc2cn(Cc3ccc(F)cc3)nn2)cc1,14.6 µM,,,
Cc1ccc(S(=O)(=O)Nc2ccc(C(=O)/C=C/c3ccc(Cl)cc3)cc2)cc1,25.8 µM,,,
O=C(/C=C/c1ccccc1)c1ccc(OCc2cc(-c3ccc(I)o3)no2)cc1,11.4 µM,,,Non-Toxic
O=C(/C=C/c1ccccc1)c1ccc(CCc2cn(Cc3ccc(Cl)cc3)nn2)cc1,23.9 µM,,,
O=C(/C=C/c1ccccc1)c1ccc(OCc2cc(-c3ccc4c(c3)OCCO4)no2)cc1,> 100 µM,438%,4,Non-Toxic
O=C(/C=C/c1ccc(Cl)cc1)c1ccc(NC(=O)c2ccccc2)cc1,21.1 µM,,,
COc1cccc(Cn2cc(CCc3ccc(C(=O)/C=C/c4ccccc4)cc3)nn2)c1,37.4 µM,,,
Cc1ccc(-c2cc(COc3ccc(C(=O)/C=C/c4ccccc4)cc3)on2)o1,35.6 µM,,,Non-Toxic
O=C(/C=C/c1ccccc1)c1ccc(OCc2cc(-c3cc(Cl)cc(Cl)c3)no2)cc1,12.7 µM,57%,,Non-Toxic
CN(C)c1ccc(-c2cc(COc3ccc(C(=O)/C=C/c4ccccc4)cc3)on2)cc1,28.9 µM,,,Non-Toxic
COc1c2occc2cc2ccc(=O)oc12 [METHOXSALEN],14.8 µM,115%,,
